Activity calls are given as the source filed them. The rule behind the calls is not given here.

The subject of test [1] is Leishmania donovani. Kind of test: Antileishmanial activity against Leishmania donovani axenic amastigotes. It is filed as functional, organism-based. A digest of the protocol:
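L. donovani axenic amastigotes (MHOM/SD/62/1S-CL2D), adapted from promastigotes and kept at 37 °C in amastigote medium. 6 × 10^4 cells per well, 2-fold compound dilution series, 3 days at 37 °C in 5% CO2. Growth read by tetrazolium (CellTiter) absorbance at 490 nm. IC50 taken from a four-parameter dose-response fit; three or more separate experiments, error given as SD.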

Test [2] relates to Leishmania mexicana. Kind of test: Reduction in Leishmania mexicana infection in mouse J774 macrophage at 25 nM. The class given is functional. Also on record: scale not given: the % may be the effect or the level left. The procedure, abridged: (§1)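 J774 macrophages (1 × 10^5 per well) allowed to adhere overnight, then infected with 1 × 10^6 L. mexicana promastigotes (MNYC/BCZ/62/M379) overnight at 33 °C. After washing, treated with compound or 1% DMSO vehicle for 3 days at 33 °C, methanol-fixed and Giemsa-stained. Percent reduction of infection is relative to controls; average ± range of two experiments.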

Test [3] has as its system Leishmania mexicana. As to the kind of experiment: Reduction in Leishmania mexicana infection in mouse J774 macrophage at 50 nM. It is filed as functional. The arrangement: scale not given: the % may be the effect or the level left. A digest of the protocol:
as §1

In test [4] the test system is Leishmania mexicana. As to the kind of experiment: Reduction in Leishmania mexicana infection in mouse J774 macrophage at 125 nM. The class given is functional. Also on record: scale not given: the % may be the effect or the level left. The procedure, abridged:
as §1

For a further test, the system named is Vero. Kind of test: Antiproliferative activity against Vero cell. The class given is functional, cell-based. The note with it: Chlorocebus sabaeus. The procedure, abridged: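 Vero cells grown in alpha-MEM with Glutamax-I, 10% heat-inactivated FBS, penicillin/streptomycin. 1 × 10^3 cells per well seeded with compounds over a 2-fold dilution series, run like the amastigote assay: 3 days at 37 °C, humidified, 5% CO2. Growth read by tetrazolium (CellTiter) absorbance at 490 nm. IC50 from four-parameter dose-response fit; three or more separate experiments.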

In test [5] the test system is Leishmania donovani. As to the kind of experiment: Cell cycle arrest in Leishmania donovani promastigotes by accumulation at G2/S phase at 2 uM. The class given is functional, organism-based. The following applies: in the assay text read “G2/M phase” for “G2/S phase”. The procedure, abridged: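 L. donovani promastigotes at 5 × 10^6 cells/mL in RPMI-based promastigote medium with 10% HI-FBS, treated or given vehicle (1% DMSO) for 2 days at 25 °C. Cells then methanol-fixed and stained with propidium iodide (10 µg/mL) with Triton X-100 and RNase A. DNA content per cell measured by flow cytometry; histograms representative of three experiments.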

The subject of a further test is Leishmania sp. As to the kind of experiment: Inhibition of Leishmania tarentolae tubulin assembly. It is filed as functional. A digest of the protocol:
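Purified L. tarentolae tubulin at 1.5 mg/mL in […] pH 6.9 with 1 mM MgCl2, 1 mM EGTA, 10% DMSO and 1 mM GTP, incubated at 30 °C with or without compound (2 or 20 µM tested). Assembly followed as turbidity at 351 nm.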

The test system of test [6] is Leishmania mexicana. As to the kind of experiment: Reduction in Leishmania mexicana infection in mouse J774 macrophage at 2 uM. It is filed as functional. The arrangement: scale not given: the % may be the effect or the level left. The procedure, abridged:
as §1

Test [7] relates to Leishmania mexicana. As to the kind of experiment: Reduction in Leishmania mexicana infection in mouse J774 macrophage at 4 uM. Also on record: scale not given: the % may be the effect or the level left. It is filed as functional. The procedure, abridged: as §1
Test [8] deals with Leishmania mexicana. As to the kind of experiment: Reduction in Leishmania mexicana infection in mouse J774 macrophage at 8 uM. It is filed as functional. Also on record: scale not given: the % may be the effect or the level left. The procedure, abridged:
as §1

Test [9] has as its system Leishmania donovani. Kind of test: Reduction in Leishmania donovani load in infected BALB/c mouse at 50 mg/kg/day, ip. It is filed as functional. The note with it: route intraperitoneal. A digest of the protocol: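 BALB/c mice, 12 weeks old, infected i.v. (tail vein) with 1 × 10^7 hamster-spleen-derived L. donovani amastigotes. After 7 days, dosed i.p. daily for 5 days in 0.5% methylcellulose/0.1% Tween-80/10% DMSO in water; vehicle controls run. Killed 4 days after treatment. Liver burden scored as LDUs from Giemsa-stained smears; mean ± SD of five mice.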

With `CCCN(CCC)c1c([N+](=O)[O-])cc(S(=O)(=O)Nc2cccc(F)c2)cc1[N+](=O)[O-]`, the IC50 (in general, the midpoint of a concentration-inhibition curve) in the test with Leishmania donovani [1] amounted to 2.5 µM. Still for that read-out and setting: for `O=C(O)c1ccccc1C(=O)NCCNc1ccc(C(F)(F)F)cn1` the value was > 100 µM; for `Cc1cc(Sc2nnc3oc(O)cc(C)c2-3)c(C)cc1Cl`, 39 µM; for `CCCCN(CCCC)c1c([N+](=O)[O-])cc(S(=O)(=O)Nc2cccc(F)c2)cc1[N+](=O)[O-]`, 5.7 µM. With `C[C@@H]1[C@H](O)[C@@H](C)/C=C/C=C/C=C/C=C/C=C/C=C/C=C/[C@H](O[C@@H]2O[C@H](C)[C@@H](O)[C@H](N)[C@@H]2O)C[C@@H]2O[C@](O)(C[C@@H](O)C[C@@H](O)[C@H](O)CC[C@@H](O)C[C@@H](O)CC(=O)O[C@H]1C)C[C@H](O)[C@H]2C(=O)O` [AMPHOTERICIN B], the Activity with Leishmania mexicana [2] is recorded as 44%; in the test with Leishmania mexicana [3], 76%; in the test on Leishmania mexicana [4], 96%. In turn, `O=S(=O)(c1ccc(Cl)cc1)N1CCCN(Cc2ccc(Cl)cc2Cl)CC1` returned an IC50 in the test with Leishmania donovani [1] of 72 µM. Regarding `Cc1cc(S(=O)(=O)c2c([N+](=O)[O-])cc(C(F)(F)F)cc2[N+](=O)[O-])c(Cl)cc1Cl`, the concentration for half-maximal inhibition (IC50) in the test on Leishmania donovani [1] was found to be 2.3 µM; with Vero, 24 µM. The compound `Cc1nc(-c2ccc(S(=O)(=O)Nc3ccc(Br)cc3Cl)s2)cs1` gave an IC50 in the test with Leishmania donovani [1] of 66.6 µM.

In the test with Leishmania donovani [1], `O=[N+]([O-])c1ccc(Oc2c(Cl)cccc2Cl)c(Cl)c1Oc1c(Cl)cccc1Cl` returned an IC50 of 80 µM.

For `CC(=O)c1ccc(OCc2ccc(Cl)c(Cl)c2)c([N+](=O)[O-])c1`, the IC50 in the test on Leishmania donovani [1] is > 100 µM.

`CSc1cccc(-n2c(S)nnc2CCc2ccc(O)cc2)c1`: in the test on Leishmania donovani [1], the IC50 is > 100 µM. The same measure, in the same setting: for `COc1ccccc1NC(=O)CSCc1cnc(C)c(O)c1O` the value was > 100 µM. In the test with Leishmania donovani [1], `Cc1cc(C(=O)O)c(Sc2nccn2-c2ccc(Cl)cc2Cl)nc1C#N` gave an IC50 of 21 µM.

On to `OC(CNCc1ccc(Cl)cc1Cl)Cn1c(-c2ccc(F)cc2)cc2ccccc21` (stereo not drawn), for which the IC50 in the test on Leishmania donovani [1] was determined as 37 µM.

In the case of `COc1ccc(CCNc2ccc(C(F)(F)F)cc2[N+](=O)[O-])cc1OC`, the IC50 in the test with Leishmania donovani [1] was > 100 µM. Take `COc1cc(C2SCCS2)cc(Br)c1Oc1cc(C)c(C(F)(F)F)cc1[N+](=O)[O-]`: the IC50 in the test with Leishmania donovani [1] was > 100 µM. Same read-out and setting: for `O=C1NC(=O)c2c1ccc(Sc1c(Cl)cccc1Cl)c2[N+](=O)[O-]` the value was 60 µM; for `COc1ccc([N+](=O)[O-])c(OC)c1C(=O)NCCCn1ccnc1`, > 100 µM.

For the compound `Cc1cc(Sc2c([N+](=O)[O-])cc(C(F)(F)F)cc2[N+](=O)[O-])c(Cl)cc1Cl`, the values for the half-maximal inhibitory concentration (IC50) in the test on Leishmania donovani [1] and in the test with Vero were 0.5 µM and 5.3 µM, respectively. Further, the result in the test on Leishmania donovani [5] and with Leishmania sp. was inactive. Also, the Activity in the test with Leishmania mexicana [6] is listed as 13%; in the test on Leishmania mexicana [7], 43%; in the test on Leishmania mexicana [8], 68%; in the test with Leishmania donovani [9], 1583. As to `O=C(CSCc1cccc(C(F)(F)F)c1)c1ccc(OCc2ccc(F)cc2)cc1`, the IC50 with Leishmania donovani [1] is > 100 µM. Still for that read-out and setting: for `O=S(=O)(Nc1ccc(Oc2ccc(C(F)(F)F)cc2)cc1)c1cc(Cl)c(Cl)cc1Cl` the value was 25 µM; for `CCCCN(CCCC)c1c([N+](=O)[O-])cc(S(=O)(=O)Nc2ccc(F)cc2)cc1[N+](=O)[O-]`, 5.6 µM; for `Cc1cc(C)c(-n2nnnc2SCc2ccc(C(F)(F)F)cc2)c(C)c1`, 32 µM.

The values are drawn from ChEMBL document CHEMBL1138888, “Activity of and initial mechanistic studies on a novel antileishmanial agent identified through in silico pharmacophore development and database searching” (J Med Chem, 2006).
